Assay results as given in ChEMBL document CHEMBL1781999, “Lead optimization of aryl and aralkyl amine-based triazolopyrimidine inhibitors of Plasmodium falciparum dihydroorotate dehydrogenase with antimalarial activity in mice” (J Med Chem, 2011).
In brackets after ≈: the same amount, converted by molar mass.

What was measured:
[1] = biological target: T1, Dihydroorotate dehydrogenase (Plasmodium falciparum, UniProt Q54A96); assay: Inhibition of His6-tagged recombinant Plasmodium falciparum dihydroorotate dehydrogenase expressed in Escherichia coli using L-dihydroorotate as substrate after 5 to 10 mins by DCIP dye-based assay
T1 sequence (Q54A96 whole entry): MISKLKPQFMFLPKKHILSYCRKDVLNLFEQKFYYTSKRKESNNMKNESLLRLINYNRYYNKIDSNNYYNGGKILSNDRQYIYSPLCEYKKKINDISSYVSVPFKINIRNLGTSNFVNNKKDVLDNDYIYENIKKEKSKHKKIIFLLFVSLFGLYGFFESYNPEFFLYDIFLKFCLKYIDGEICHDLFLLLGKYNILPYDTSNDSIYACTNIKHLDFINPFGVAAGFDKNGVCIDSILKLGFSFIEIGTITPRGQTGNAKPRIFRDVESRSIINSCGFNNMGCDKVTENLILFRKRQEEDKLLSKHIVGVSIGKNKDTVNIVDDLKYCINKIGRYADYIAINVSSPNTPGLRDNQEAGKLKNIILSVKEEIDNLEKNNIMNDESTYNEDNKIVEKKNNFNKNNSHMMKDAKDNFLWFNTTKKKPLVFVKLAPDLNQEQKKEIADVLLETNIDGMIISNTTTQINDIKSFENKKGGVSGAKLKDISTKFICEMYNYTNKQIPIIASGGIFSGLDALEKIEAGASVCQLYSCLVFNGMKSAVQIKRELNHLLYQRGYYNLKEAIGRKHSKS

Plasmodium falciparum = assay: Antimalarial activity against Plasmodium falciparum 3D7 infected in human A positive erythrocytes by [3H]hypoxanthine uptake assay in presence of serum in medium; format: functional, organism-based
In short: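 Growth read by [3H]-hypoxanthine uptake. Each concentration run in quadruplicate and fitted to a four-parameter variable-slope log[I]-response model for 50% growth inhibition.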

[2] = Inhibition of His6-tagged recombinant Plasmodium berghei dihydroorotate dehydrogenase expressed in Escherichia coli using L-dihydroorotate as substrate after 10 to 15 mins by DCIP dye-based assay; conditions: in the assay text read “5 to 10 mins” for “10 to 15 mins”
In short: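 Truncated soluble enzyme lacking the N-terminal membrane domain. Final concentrations: 0.2 mM L-dihydroorotate, 0.02 mM CoQD, 0.12 mM DCIP. Reaction started with 10 nM enzyme and read at 600 nm for 5–10 min at 20 °C. Inhibitor 0.01–100 μM in 3-fold steps, in triplicate. IC50 from a three-parameter fit of vi/vo from initial rates.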

[3] = biological target: Dihydroorotate dehydrogenase (quinone), mitochondrial (Homo sapiens, UniProt Q02127); assay: Inhibition of His6-tagged recombinant human dihydroorotate dehydrogenase expressed in Escherichia coli using L-dihydroorotate as substrate after 5 to 10 mins by DCIP dye-based assay
Liver microsomes = assay: Intrinsic clearance in human liver microsome assessed per mg of protein at 1 uM after 60 mins by LC-MS analysis; format: ADME; conditions: microsomes, 1 h, 1 µM
In short: (§1)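 Microsomal stability. Compound at 1 μM with liver microsomes (0.4 mg/mL protein) in 0.1 M phosphate pH 7.4 at 37 °C. Started with an NADPH-regenerating system plus MgCl2; controls lacked NADPH. Quenched with cold acetonitrile at time points up to 60 min. Parent loss measured by LC-MS and fitted to exponential decay to give CLint.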

[4] = Aqueous solubility of the compound in phosphate buffer at pH 6.5; format: physicochemical
In short: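 Non-equilibrium solubility. Concentrated DMSO stocks were diluted into pH 6.5 phosphate buffer (final DMSO 1% v/v) and precipitation was monitored by nephelometry. Solubility is given as the concentration range just before a turbidity signal rose above background.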

[5] = Partition coefficient, log D of the compound at pH 7.4 by UV-HPLC analysis; conditions: octanol/water
[6] = Plasma protein binding in human by albumin chromatographic method; format: ADME, cell-free; conditions: read-out: PPB (converted)
Liver = assay: Intrinsic clearance in mouse liver microsome assessed per mg of protein at 1 uM after 60 mins by LC-MS analysis; format: ADME; conditions: microsomes, 1 h
In short: as §1

[7] = Inhibition of His6-tagged recombinant Plasmodium berghei dihydroorotate dehydrogenase expressed in Escherichia coli using L-dihydroorotate as substrate after 5 to 10 mins by DCIP dye-based assay
[8] = phosphate buffer, read-out: solubility

Dihydroorotate dehydrogenase (quinone), mitochondrial, sequence (Q02127 whole entry): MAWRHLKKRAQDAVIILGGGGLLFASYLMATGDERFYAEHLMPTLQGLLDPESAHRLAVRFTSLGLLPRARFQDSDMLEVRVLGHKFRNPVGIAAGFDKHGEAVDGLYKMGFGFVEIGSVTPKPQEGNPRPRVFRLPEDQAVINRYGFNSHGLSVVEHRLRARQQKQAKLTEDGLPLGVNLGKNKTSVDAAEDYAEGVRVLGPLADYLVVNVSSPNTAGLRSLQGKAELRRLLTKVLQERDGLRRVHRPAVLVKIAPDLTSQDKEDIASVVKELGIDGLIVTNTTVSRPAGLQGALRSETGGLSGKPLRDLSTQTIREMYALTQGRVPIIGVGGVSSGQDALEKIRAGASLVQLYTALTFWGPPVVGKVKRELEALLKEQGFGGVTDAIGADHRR

SMILES | IC50 [1] [µM] | EC50 (Plasmodium falciparum) [µM] | IC50 [2] [µM] | IC50 [3] [µM] | other results
Cc1cc(Nc2ccc(OC(C)(C)C)cc2)n2ncnc2n1 | 44 | > 10 | – | – | –
FC(F)(F)c1ccc(Nc2cc(Cl)nc3ncnn23)cc1 | 0.17 | 3.4 | 0.13 | > 100 | –
Cc1cc(Nc2ccc(N3CCCC3)cc2)n2ncnc2n1 | 3.5 | > 20 | > 50 | – | –
Cc1cc(NC2CCCCCCCCCCC2)n2ncnc2n1 | 58 | – | – | – | –
COc1cc2c(cc1OC)CC(Nc1cc(C)nc3ncnn13)C2 | 4.6 | 7.7 | 41 | – | –
CCCCc1ccc(Nc2cc(C)nc3ncnn23)cc1 | 0.28 | 4.8 | 5.25 | > 100 | CL (Liver microsomes): 36 µL/min/mg; solubility [4, 8]: 11 µM (≈ 3.09 µg/mL); logD [5]: 3.6; fraction unbound [6]: 0.033
Cc1cc(Nc2ccc(SC(F)(F)F)cc2)n2ncnc2n1 | 0.61 | 0.27 | 1.2 | > 50 | CL (Liver microsomes): < 5 µL/min/mg; solubility [4, 8]: 5 µM (≈ 1.63 µg/mL); CL (Liver): 119 µL/min/mg; fraction unbound [6]: 0.039
Cc1cc(NCc2ccc(C(F)(F)F)cc2)n2ncnc2n1 | > 100 | – | – | – | IC50 [7]: > 100 µM
Cc1cc(Nc2ccc(C(F)(F)F)c(C(F)(F)F)c2)n2ncnc2n1 | 0.54 | 2.3 | 0.55 | – | –
Cc1cc(Nc2ccc(OCc3ccccc3)cc2)n2ncnc2n1 | 5.4 | > 10 | – | – | IC50 [7]: > 100 µM
CCCCCCCc1ccc(Nc2cc(C)nc3ncnn23)cc1 | 24 | > 5 | > 50 | – | –
C#Cc1ccc(Nc2cc(C)nc3ncnn23)cc1 | 1.1 | 5.1 | 4.1 | > 100 | CL (Liver microsomes): 8 µL/min/mg; solubility [4, 8]: 100 µM (≈ 24.9 µg/mL); CL (Liver): 27 µL/min/mg; logD [5]: 2.2; fraction unbound [6]: 0.182
Cc1cc(Nc2ccc3[nH]c(C(F)(F)F)nc3c2)n2ncnc2n1 | 21 | 25 | > 50 | – | –
Cc1cc(NC2Cc3ccc(F)cc3C2)n2ncnc2n1 (stereo not given) | 0.61 | 1.3 | 1.4 | > 50 | –
Cc1cc(NC2CCCC2)n2ncnc2n1 | > 100 | – | – | – | –
CCCCCCc1ccc(Nc2cc(C)nc3ncnn23)cc1 | 4.2 | > 5 | 20 | – | –
CCCCCCCNc1cc(C)nc2ncnn12 | 8.6 | 13 | 55 | – | –
Cc1cc(Nc2ccc3ccccc3c2)n2ncnc2n1 | – | – | – | – | solubility [4, 8]: 45 µM (≈ 12.4 µg/mL); logD [5]: 3.2; fraction unbound [6]: 0.062
CCc1cc(Nc2ccc(C(F)(F)F)cc2)n2ncnc2n1 | 0.78 | 2.3 | 2 | > 100 | –
CCCCCc1ccc(Nc2cc(C)nc3ncnn23)cc1 | 0.82 | > 5 | 22 | > 100 | –
Cc1cc(NCCCc2ccccc2)n2ncnc2n1 | 26 | 25 | – | – | IC50 [7]: > 100 µM
Cc1cc(NC2CCCCCC2)n2ncnc2n1 | > 100 | – | – | – | –
Cc1cc(NC2CCC2)n2ncnc2n1 | > 100 | – | – | – | –
Cc1cc(Nc2ccc(N3CCOCC3)cc2)n2ncnc2n1 | > 100 | > 10 | – | – | IC50 [7]: > 100 µM
Cc1cc(NC2CC2)n2ncnc2n1 | > 100 | – | – | – | –
CCCc1ccc(Nc2cc(C)nc3ncnn23)cc1 | 0.99 | 6.8 | 9 | > 100 | CL (Liver microsomes): 36 µL/min/mg; solubility [4, 8]: 187 µM (≈ 50 µg/mL); logD [5]: 3.1; fraction unbound [6]: 0.065

SMILES | IC50 [1] [µM] | EC50 (Plasmodium falciparum) [µM] | IC50 [2] [µM] | IC50 [3] [µM] | other results
Cc1cc(NOc2ccccc2)n2ncnc2n1 | > 100 | – | – | – | IC50 [7]: > 100 µM
CCCCCCCCc1ccc(Nc2cc(C)nc3ncnn23)cc1 | > 50 | > 5 | – | – | IC50 [7]: > 100 µM
Cc1cc(NC2CCc3cc(Cl)ccc3C2)n2ncnc2n1 (stereo not given) | 0.67 | 10 | – | – | IC50 [7]: 10 µM
Cc1ccc(Nc2c3c(nc4ncnn24)CCC3)cc1F | – | 8.3 | 1.3 | > 100 | –
CCc1c(C)nc2ncnn2c1Nc1ccc(C(C)C)cc1 | 1.7 | > 10 | 4.5 | > 100 | –
CCc1c(C)nc2ncnn2c1Nc1ccc(OC(F)(F)F)cc1 | – | > 10 | 5.7 | > 100 | –
Cc1cc(Nc2ccc(N(C)C)cc2)n2ncnc2n1 | 0.82 | 2.7 | 12 | > 100 | CL (Liver microsomes): 9 µL/min/mg; solubility [4, 8]: 93 µM (≈ 25 µg/mL); CL (Liver): 226 µL/min/mg; logD [5]: 2.2
FC(F)(F)c1ccc(Nc2cc(C(F)(F)F)nc3ncnn23)cc1 | 1.7 | > 10 | 2.3 | > 100 | –
Cc1cc(Nc2ccc3c(c2)CCC3)n2ncnc2n1 | 0.22 | 0.8 | 1 | > 100 | CL (Liver microsomes): 77 µL/min/mg; solubility [4, 8]: 47 µM (≈ 12.5 µg/mL); CL (Liver): 341 µL/min/mg; logD [5]: 2.9; fraction unbound [6]: 0.075
Cc1cc(Nc2ccc3c(c2)OCO3)n2ncnc2n1 | 1.6 | 21 | 55 | > 100 | CL (Liver microsomes): 11 µL/min/mg; solubility [4, 8]: 186 µM (≈ 50.1 µg/mL); logD [5]: 1.6
Cc1cc(NCc2ccccc2)n2ncnc2n1 | > 100 | > 10 | – | – | –
Cc1cc(NC2CCCCC2)n2ncnc2n1 | > 100 | – | – | – | –
Cc1cc(NC2Cc3ccc(Br)cc3C2)n2ncnc2n1 (stereo not given) | 1.2 | 6.6 | 3.3 | > 50 | –
Cc1cc(Nc2ccc(C(C)(C)C)cc2)n2ncnc2n1 | 0.078 | 0.32 | 0.4 | > 100 | CL (Liver microsomes): 43 µL/min/mg; solubility [4, 8]: 11 µM (≈ 3.09 µg/mL); logD [5]: 3.4; fraction unbound [6]: 0.068
Cc1cc(Nc2ccc(CC(F)(F)F)cc2)n2ncnc2n1 | 2.5 | – | 8.8 | – | –
Cc1cc(NC2CCc3cc(F)ccc3C2)n2ncnc2n1 (stereo not given) | 0.63 | 2.5 | 1.9 | – | –
Cc1cc(NCc2ccc(F)cc2)n2ncnc2n1 | > 100 | > 10 | – | – | –
Cc1cc(NCCc2ccccc2)n2ncnc2n1 | 15 | > 20 | 27 | – | –
CCc1ccc(Nc2cc(C)nc3ncnn23)cc1 | 0.61 | 3.3 | 3.9 | > 100 | CL (Liver microsomes): 61 µL/min/mg; solubility [4, 8]: 25 µM (≈ 6.33 µg/mL); logD [5]: 2.6; fraction unbound [6]: 0.12
Cc1cc(Nc2ccc(Cl)c(F)c2)n2ncnc2n1 | 0.55 | 3.5 | 1.3 | > 50 | –
CCc1nc(N)nc(N)c1-c1ccc(Cl)cc1 [PYRIMETHAMINE] | – | 0.023 | – | – | fraction unbound [6]: 0.13
Cc1cc(NC2CCCCCCC2)n2ncnc2n1 | > 100 | – | – | – | –
Cc1cc(Nc2ccc(C3CC3)cc2)n2ncnc2n1 | 0.42 | 1.4 | 2.9 | > 100 | CL (Liver microsomes): 53 µL/min/mg; solubility ([4]; buffer): > 377 µM; CL (Liver): 287 µL/min/mg; logD [5]: 2.7; fraction unbound [6]: 0.132
C=Cc1ccc(Nc2cc(C)nc3ncnn23)cc1 | – | 0.34 | 4.5 | > 100 | CL (Liver microsomes): 32 µL/min/mg; solubility [4, 8]: 25 µM (≈ 6.28 µg/mL); CL (Liver): 168 µL/min/mg; logD [5]: 2.4; fraction unbound [6]: 0.156
Cc1cc(Nc2ccc(C(C)(C)C#N)cc2)n2ncnc2n1 | – | 3.7 | – | – | –
